Experimental findings from PubChem BioAssay AID602285 (Broad Institute, 2012) are described below.

The source made the active and inactive calls.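 How the source made its calls: active means AC50 at or below twice the top valid dose for that sample, with falling signal; inconclusive means flat curve with inhibition of 30 to 70%, or poor fit; inactive means activity in the wrong direction, plus the rest.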

The first experiment deals with Scavenger receptor class B member 1 (Mus musculus) (UniProt Q61009). Put plainly: SR-BI mediated DiI-HDL lipid uptake blockers – ldlA[mSR-BI] CHO cells, fluorescence plate reader, dry powder, set 8, dose response (AID 602285). The conditions noted are these: 3 h. Summed up: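 Assay system: ldlA[mSR-BI] cells, LDL receptor-deficient CHO line overexpressing murine SR-BI; Buffer or medium: Ham's F12, fatty acid-free BSA, HEPES pH 7.4; Dosing: pin-transferred compound series; Times: 3 h uptake at 37 °C; Measured by: bottom-read DiI fluorescence after PBS washes, excitation 550 nm, emission 595 nm; Controls: DMSO as neutral control, BLT-1 as inhibitor control.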
Scavenger receptor class B member 1 (Mus musculus), sequence (Q61009 whole entry, looked up): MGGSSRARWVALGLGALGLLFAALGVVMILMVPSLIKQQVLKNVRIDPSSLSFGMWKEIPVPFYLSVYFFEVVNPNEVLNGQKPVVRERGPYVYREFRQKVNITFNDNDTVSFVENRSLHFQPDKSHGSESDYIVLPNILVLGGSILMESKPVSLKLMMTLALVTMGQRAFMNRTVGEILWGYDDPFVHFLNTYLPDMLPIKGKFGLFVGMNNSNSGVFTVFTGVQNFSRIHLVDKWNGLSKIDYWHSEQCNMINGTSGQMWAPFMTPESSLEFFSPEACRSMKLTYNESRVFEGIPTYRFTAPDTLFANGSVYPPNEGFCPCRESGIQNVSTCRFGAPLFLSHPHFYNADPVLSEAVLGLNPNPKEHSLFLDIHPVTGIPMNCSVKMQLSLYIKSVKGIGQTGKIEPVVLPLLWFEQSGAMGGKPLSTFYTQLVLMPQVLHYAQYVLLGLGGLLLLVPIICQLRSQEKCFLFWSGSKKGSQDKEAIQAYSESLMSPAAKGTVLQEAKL
Broadly, the AC50 is the concentration giving half of the maximal activity seen. For the compound `C[C@H](CO)N1C[C@H](C)[C@@H](CN(C)S(=O)(=O)c2ccc(Cl)cc2)Oc2ccc(NC(=O)Cc3cn(C)c4ccccc34)cc2C1=O`, the AC50 was 8.91 µM.

As for `COc1ccc(NC(=O)N(C)C[C@@H]2Oc3ccc(NC(=O)Cc4cn(C)c5ccccc45)cc3C(=O)N([C@H](C)CO)C[C@H]2C)cc1`, the AC50 was 1.75 µM.

On to `C[C@@H]1CN([C@H](C)CO)C(=O)c2cc(NC(=O)Cc3cn(C)c4ccccc34)ccc2O[C@H]1CN(C)CC1CCCCC1`, for which the AC50 is 9.24 µM.

`C[C@@H]1CN([C@H](C)CO)C(=O)c2cc(NC(=O)Cn3cnnn3)ccc2O[C@H]1CN(C)S(=O)(=O)c1ccc(Cl)cc1`: the AC50 was 10.3 µM.

For the compound `COc1ccc(NC(=O)Nc2ccc3c(c2)C(=O)N([C@H](C)CO)C[C@@H](C)[C@H](CN(C)S(=O)(=O)c2ccc(Cl)cc2)O3)cc1`, the half-maximal activity concentration (AC50) is 0.304 µM.

Take `COc1ccc(S(=O)(=O)N(C)C[C@@H]2Oc3ccc(NC(=O)Cc4cn(C)c5ccccc45)cc3C(=O)N([C@H](C)CO)C[C@H]2C)cc1`: the half-maximal activity concentration (AC50) was 2.01 µM.

Turning to `C[C@@H]1CN([C@@H](C)CO)C(=O)c2cc(NC(=O)NC3CCCCC3)ccc2O[C@H]1CN(C)Cc1ccncc1`, the half-maximal activity concentration (AC50) was 10.7 µM.

Turning to `C[C@@H]1CN([C@H](C)CO)C(=O)c2cc(NC(=O)Cc3cn(C)c4ccccc34)ccc2O[C@H]1CN(C)C(=O)Nc1ccccc1`, the AC50 was 4.92 µM.

Consider `C[C@@H]1CN([C@H](C)CO)C(=O)c2cc(NC(=O)CCCN(C)C)ccc2O[C@H]1CN(C)S(=O)(=O)c1ccc(Cl)cc1`, for which the AC50 was > 70 µM (inactive).

Take `C[C@@H]1CN([C@H](C)CO)C(=O)c2cc(NC(=O)Nc3ccc(F)cc3)ccc2O[C@H]1CN(C)S(=O)(=O)c1ccc(Cl)cc1`: the concentration at half-maximal activity (AC50) is 0.0708 µM.

Regarding `CC(C)NC(=O)Nc1ccc2c(c1)C(=O)N([C@H](C)CO)C[C@@H](C)[C@H](CN(C)S(=O)(=O)c1ccc(Cl)cc1)O2`, the AC50 is 0.123 µM.

As to `C[C@@H]1CN([C@H](C)CO)C(=O)c2cc(NC(=O)CCC(F)(F)F)ccc2O[C@H]1CN(C)S(=O)(=O)c1ccc(Cl)cc1`, the AC50 is 0.258 µM.

With `C[C@@H]1CN([C@H](C)CO)C(=O)c2cc(N(C)C)ccc2O[C@H]1CN(C)S(=O)(=O)c1ccc(Cl)cc1`, the concentration at half-maximal activity (AC50) is 0.628 µM.

As for `C[C@@H]1CN([C@H](C)CO)C(=O)c2cc(NC(=O)Cc3cn(C)c4ccccc34)ccc2O[C@H]1CN(C)Cc1ccc2c(c1)OCO2`, the AC50 is 0.865 µM.

Consider `COc1ccc(CN(C)C[C@@H]2Oc3ccc(NC(=O)CCCN(C)C)cc3C(=O)N([C@H](C)CO)C[C@H]2C)cc1`, for which the AC50 was > 70 µM (inactive).

Turning to `COc1cc(OC)cc(C(=O)Nc2nc(-c3ccc4c(c3)CCN4C(=O)CN3CCOCC3)cs2)c1`, the half-maximal activity concentration (AC50) is less than 0.015 µM.

For the compound `C[C@@H]1CN([C@H](C)CO)C(=O)c2cc(NC(=O)Cc3cn(C)c4ccccc34)ccc2O[C@H]1CN(C)S(=O)(=O)c1ccc(F)cc1`, the AC50 is 1.11 µM.

For `C[C@@H]1CN([C@H](C)CO)C(=O)c2cc(NC(=O)CCCCCC(=O)Nc3ccccc3N)ccc2O[C@H]1CN(C)S(=O)(=O)c1ccc(Cl)cc1`, the half-maximal activity concentration (AC50) is 0.563 µM.

In the case of `C[C@@H]1CN([C@H](C)CO)C(=O)c2cc(NC(=O)C3CC3)ccc2O[C@H]1CN(C)S(=O)(=O)c1ccc(Cl)cc1`, the concentration at half-maximal activity (AC50) is 2.06 µM.

With `C[C@@H]1CN([C@H](C)CO)C(=O)c2cc(NC(=O)Cc3cn(C)c4ccccc34)ccc2O[C@H]1CN(C)C(=O)Nc1ccc(C(F)(F)F)cc1`, the AC50 is 2.18 µM.

As for `C[C@@H]1CN([C@H](C)CO)C(=O)c2cc(NC(=O)NC3CCCCC3)ccc2O[C@H]1CN(C)S(=O)(=O)c1ccc(Cl)cc1`, the AC50 was 0.354 µM.

As to `Cc1noc(C)c1S(=O)(=O)Nc1ccc2c(c1)C(=O)N([C@H](C)CO)C[C@@H](C)[C@H](CN(C)S(=O)(=O)c1ccc(Cl)cc1)O2`, the AC50 is 0.297 µM.

On to `COCC(=O)N1CCc2cc(-c3csc(NC(=O)c4cc(OC)cc(OC)c4)n3)ccc21`, for which the AC50 was less than 0.015 µM.

For `C[C@H]1CN([C@@H](C)CO)C(=O)c2cc(NC(=O)Cc3cn(C)c4ccccc34)ccc2O[C@@H]1CN(C)S(=O)(=O)c1ccc(Cl)cc1`, the AC50 is 17.4 µM.

Take `C[C@H]1CN([C@@H](C)CO)C(=O)c2cc(NC(=O)Cc3cn(C)c4ccccc34)ccc2O[C@H]1CN(C)S(=O)(=O)c1ccc(Cl)cc1`: the half-maximal activity concentration (AC50) was 12.3 µM.

Regarding `C[C@@H]1CN([C@H](C)CO)C(=O)c2cc(NC(=O)Cc3cn(C)c4ccccc34)ccc2O[C@H]1CN(C)S(=O)(=O)c1cccs1`, the AC50 is 2.36 µM.

Take `C[C@H](CO)N1C[C@H](C)[C@H](CN(C)CC2CCCCC2)Oc2c(NS(=O)(=O)c3cn(C)cn3)cccc2C1=O`: the AC50 was > 70 µM (inactive).

For the compound `C[C@@H]1CN([C@@H](C)CO)C(=O)Cc2cc(NC(=O)CCCN(C)C)ccc2O[C@H]1CN(C)Cc1ccncc1`, the AC50 was > 70 µM (inactive).

Consider `C[C@@H]1CN([C@H](C)CO)C(=O)c2cc(NS(=O)(=O)c3cn(C)cn3)ccc2O[C@H]1CN(C)S(=O)(=O)c1ccc(Cl)cc1`, for which the AC50 is 3.39 µM.

`Cc1ccc(S(=O)(=O)N(C)C[C@@H]2Oc3ccc(NC(=O)Cc4cn(C)c5ccccc45)cc3C(=O)N([C@H](C)CO)C[C@H]2C)cc1`: the concentration at half-maximal activity (AC50) is 0.21 µM.

Turning to `C[C@@H]1CN([C@H](C)CO)C(=O)c2cc(NS(=O)(=O)c3ccccc3)ccc2O[C@H]1CN(C)S(=O)(=O)c1ccc(Cl)cc1`, the half-maximal activity concentration (AC50) is 3.16 µM.

For the compound `C[C@@H]1CN([C@H](C)CO)C(=O)c2cc(NC(=O)Cc3cn(C)c4ccccc34)ccc2O[C@H]1CN(C)S(C)(=O)=O`, the AC50 was 9.87 µM.

Take `C[C@@H]1CN([C@H](C)CO)C(=O)c2cc(NC(=O)Nc3ccc4c(c3)OCO4)ccc2O[C@H]1CN(C)S(=O)(=O)c1ccc(Cl)cc1`: the AC50 is 0.856 µM.

Regarding `O=C(C[C@@H]1CC[C@@H](NC(=O)CC2CC2)[C@H](CO)O1)NCc1ccc(Cl)cc1`, the AC50 was > 70 µM (inactive).

Consider `C[C@@H]1CN([C@H](C)CO)C(=O)c2cc(NC(=O)CCN3CCOCC3)ccc2O[C@H]1CN(C)S(=O)(=O)c1ccc(Cl)cc1`, for which the half-maximal activity concentration (AC50) was 4.95 µM.

As to `C[C@@H]1CN([C@H](C)CO)C(=O)c2cc(NC(=O)c3ccncc3)ccc2O[C@H]1CN(C)S(=O)(=O)c1ccc(Cl)cc1`, the half-maximal activity concentration (AC50) is 0.593 µM.

`C[C@@H]1CN([C@H](C)CO)C(=O)c2cc(NC(=O)Cc3cn(C)c4ccccc34)ccc2O[C@H]1CN(C)C(=O)Nc1ccc(F)cc1`: the concentration at half-maximal activity (AC50) is 1.56 µM.

In the case of `C[C@H](CO)N1C[C@H](C)[C@H](CN(C)C)Oc2c(NS(C)(=O)=O)cccc2C1=O`, the AC50 was > 70 µM (inactive).

Take `C[C@@H]1CN([C@@H](C)CO)C(=O)c2cc(NC(=O)Cc3cn(C)c4ccccc34)ccc2O[C@H]1CN(C)S(=O)(=O)c1ccc(Cl)cc1`: the AC50 is 0.912 µM.

Take `C[C@@H]1CN([C@H](C)CO)C(=O)c2cc(NC(=O)Cc3cn(C)c4ccccc34)ccc2O[C@H]1CN(C)Cc1ccc(C(F)(F)F)cc1`: the AC50 is 0.653 µM.

As for `C[C@@H]1CN([C@H](C)CO)C(=O)Cc2cc(NC(=O)Cc3cn(C)c4ccccc34)ccc2O[C@H]1CN(C)S(=O)(=O)c1ccc(F)cc1`, the half-maximal activity concentration (AC50) is 33.2 µM.

In the case of `C[C@@H]1CN([C@H](C)CO)C(=O)c2cc(NC(=O)Cc3cn(C)c4ccccc34)ccc2O[C@H]1CN(C)S(=O)(=O)c1cn(C)cn1`, the concentration at half-maximal activity (AC50) is 6.39 µM.

In the case of `C[C@@H]1CN([C@H](C)CO)C(=O)c2cc(NC(=O)Cc3cn(C)c4ccccc34)ccc2O[C@H]1CN(C)Cc1ccc(C(=O)O)cc1`, the concentration at half-maximal activity (AC50) is 11.8 µM.

As to `C[C@H](C(=O)NC1CCCC1)N(C(=O)Cn1nnc(-c2ccc3c(c2)OCO3)n1)C1CCCCC1`, the AC50 is 0.0374 µM.

On to `Cc1noc(C)c1NC(=O)N(C)C[C@@H]1Oc2ccc(NC(=O)Cc3cn(C)c4ccccc34)cc2C(=O)N([C@H](C)CO)C[C@H]1C`, for which the half-maximal activity concentration (AC50) was 6.97 µM.

On to `CO[C@H]1CN(C)C(=O)c2cc(NC(=O)c3ccccc3F)ccc2OC[C@@H](C)N(C(C)=O)C[C@@H]1C`, for which the AC50 is > 70 µM (inactive).

The experiment is the same for the next values; noted with them: 3 h, at 11 µM (top of the series).
For `C[C@@H]1CN([C@H](C)CO)C(=O)c2cc(NC(=O)Cc3cn(C)c4ccccc34)ccc2O[C@H]1CN(C)Cc1ccc(Cl)c(Cl)c1`, the “activity change, negative = inhibition” value is “inactive”.

`C[C@@H]1CN([C@H](C)CN)C(=O)c2cc(NC(=O)Cc3cn(C)c4ccccc34)ccc2O[C@H]1CN(C)S(=O)(=O)c1ccc(Cl)cc1`: the “activity change, negative = inhibition” value is “inactive”.

Still in this experiment, the particulars now being: 3 h, at 35 µM (top of the series).
With `Cc1ccccc1-c1ccc2c(c1)O[C@H](CN(C)C(=O)Nc1ccc(F)cc1)[C@H](C)CN([C@H](C)CO)S2(=O)=O`, the “activity change, negative = inhibition” value is “inactive”.

Consider `C[C@@H]1CN([C@H](C)CO)C(=O)c2cc(NC(=O)Cc3cn(C)c4ccccc34)ccc2O[C@H]1CN(C)Cc1ccc(Oc2ccccc2)cc1`, for which the “activity change, negative = inhibition” value was “inactive”.

For the compound `Cc1ccc(S(=O)(=O)Nc2ccc3c(c2)C(=O)N([C@H](C)CO)C[C@@H](C)[C@H](CN(C)S(=O)(=O)c2ccc(Cl)cc2)O3)cc1`, the “activity change, negative = inhibition” value is “inactive”.

As to `CO[C@@H]1CN(C)C(=O)c2ccc(NC(=O)C3CC3)cc2OC[C@@H](C)N(Cc2ccncc2)C[C@H]1C`, the “activity change, negative = inhibition” value is “inactive”.

Take `CO[C@H]1CN(C)C(=O)c2ccc(NC(=O)C3CCCC3)cc2OC[C@@H](C)N(C(=O)CC2CC2)C[C@@H]1C`: the “activity change, negative = inhibition” value is “inactive”.

`C[C@@H]1CN([C@H](C)CO)C(=O)c2cc(NC(=O)Nc3ccccc3)ccc2O[C@H]1CN(C)S(=O)(=O)c1ccc(Cl)cc1`: the “activity change, negative = inhibition” value is “inactive”.

`C[C@@H]1CN([C@H](C)CN(C)C)C(=O)c2cc(NC(=O)Cc3cn(C)c4ccccc34)ccc2O[C@H]1CN(C)S(=O)(=O)c1ccc(Cl)cc1`: the “activity change, negative = inhibition” value was “inactive”.

Regarding `C[C@@H]1CN([C@H](C)CO)C(=O)c2cc(NC(=O)Nc3ccc(C(F)(F)F)cc3)ccc2O[C@H]1CN(C)S(=O)(=O)c1ccc(Cl)cc1`, the “activity change, negative = inhibition” value is “inactive”.

With `CC(C)NC(=O)Nc1cccc2c1O[C@@H](CN(C)Cc1ccc(C(F)(F)F)cc1)[C@@H](C)CN([C@@H](C)CO)C2=O`, the “activity change, negative = inhibition” value was “inactive”.

Consider `C[C@H](CO)N1C[C@H](C)[C@H](CN(C)S(=O)(=O)c2ccc(Cl)cc2)Oc2ccc(NC(=O)Cc3cn(C)c4ccccc34)cc2C1=O`, for which the “activity change, negative = inhibition” value was “inactive”.
